Experimental data published in ChEMBL document CHEMBL1629563, “Pharmacokinetic and safety evaluation of BILR 355, a second-generation nonnucleoside reverse transcriptase inhibitor, in healthy volunteers” (Antimicrob Agents Chemother, 2008).

Legend:
[1] = Apparent volume of distribution in terminal phase in healthy human at 5 mg, po administered as single dose; format: ADME, organism-based; conditions: in vivo, read-out: Vz/F
In short: (§1)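 Single fasting oral dose of BILR 355 in PEG solution with 200 ml tap water, given to healthy males. Standard breakfast came 60-90 min after the dose. EDTA plasma was sampled predose to 144 h, stored below −18°C and assayed by LC-MS/MS after protein precipitation. Noncompartmental analysis gave Vz/F. Vss/F = CL/F·(MRTp.o. − 1/Ka), with Ka from compartmental modelling.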

Homo sapiens [2] = assay: Toxicity in healthy human assessed as occurrence of fatigue at 5 mg, po administered as single dose coadministered with 100 mg of ritonavir; format: organism-based; conditions: in vivo
Homo sapiens [3] = assay: Ratio of half life in human at 75 mg, po in presence of 100 mg of ritonavir to half life in human at 75 mg, po; format: ADME, organism-based; conditions: in vivo
[4] = Drug excretion in healthy human urine assessed as unchanged drug in healthy human at 12.5 mg, po administered as single dose by high-pressure liquid chromatography-tandem mass spectrometry/mass spectrometry method; format: ADME, organism-based; conditions: read-out: Drug uptake
In short: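 Urine was collected by weight after one oral dose of BILR 355 in PEG solution in fasted healthy males. Intervals were predose blank, 0-6, 6-24 and 24-72 h, with the bladder voided before each. Aliquots were stored at −20°C and assayed by LC-MS/MS. fe = amount of unchanged drug excreted (Ae) as a percentage of the administered dose.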

[5] = Apparent oral clearance in healthy human at 50 mg, po administered as single dose coadministered with 100 mg of ritonavir; format: ADME, organism-based; conditions: in vivo
In short: (§2)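 Healthy male volunteers, fasted. Ritonavir 100 mg given 10 h before and again together with single oral BILR 355 in PEG solution. EDTA plasma sampled predose to 144 h. LC-MS/MS assay after protein precipitation. Noncompartmental analysis, AUC by linear up/log down trapezoidal rule; Vss = CL/F·(MRTp.o. − 1/Ka).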

Homo sapiens [6] = assay: Toxicity in healthy human assessed as occurrence of flatulence at 12.5 mg, po administered as single dose relative to control; format: organism-based; conditions: in vivo
Homo sapiens [7] = assay: Toxicity in healthy human assessed as occurrence of maculopapular rash at 75 mg, po administered as single dose coadministered with 100 mg of ritonavir; format: organism-based; conditions: in vivo
[8] = Mean residence time in healthy human at 75 mg, po administered as single dose coadministered with 100 mg of ritonavir; format: ADME, organism-based; conditions: in vivo
[9] = Half life in healthy human at 50 mg, po administered as single dose coadministered with 100 mg of ritonavir; format: ADME, organism-based; conditions: in vivo
[10] = Apparent volume of distribution in terminal phase in healthy human at 5 mg, po administered as single dose coadministered with 100 mg of ritonavir; format: ADME, organism-based; conditions: in vivo, read-out: Vz/F
In short: (§3)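 Healthy male volunteers, fasted overnight, got one oral dose of BILR 355 in PEG solution with 200 ml water. Ritonavir 100 mg was given 10 h before and again with the dose. Plasma was sampled (EDTA) from predose to 144 h and assayed by validated LC-MS/MS. Cmax and Vz/F came from noncompartmental analysis. Vss/F = CL/F·(MRTp.o. − 1/Ka), with Ka from compartmental modelling.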

Homo sapiens [11] = assay: Ratio of Cmax in human at 12.5 mg, po in presence of 100 mg of ritonavir to Cmax in human at 12.5 mg, po; format: ADME, organism-based; conditions: in vivo
[12] = Apparent volume of distribution at steady state in healthy human at 87.5 mg, po administered as single dose coadministered with 100 mg of ritonavir; format: ADME, organism-based; conditions: in vivo, read-out: Vss/F; in short: as §3
[13] = AUC (0 to last) in healthy human at 25 mg, po administered as single dose; format: ADME, organism-based; set-up: dose 25 mg, route oral, time 0 - last; conditions: plasma
In short: (§4)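 Healthy male volunteers, six active plus two placebo per dose group, single oral dose in PEG solution with 200 ml water after overnight fast; breakfast 60 to 90 min post-dose. EDTA plasma sampled predose to 144 h. Assayed by validated LC-MS/MS after protein precipitation. Noncompartmental analysis, AUC by linear up/log down trapezoidal rule; Vss = CL/F·(MRTp.o. − 1/Ka).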

[14] = Apparent volume of distribution at steady state in healthy human at 12.5 mg, po administered as single dose coadministered with 100 mg of ritonavir; format: ADME, organism-based; conditions: in vivo, read-out: Vss/F; in short: as §2
Homo sapiens [15] = assay: Ratio of AUC (0 to infinity) in human at 50 mg, po in presence of 100 mg of ritonavir to AUC (0 to infinity) in human at 50 mg, po; format: ADME, organism-based; conditions: in vivo
[16] = Apparent volume of distribution at steady state in healthy human at 50 mg, po administered as single dose; format: ADME, organism-based; conditions: in vivo, read-out: Vss/F; in short: as §1
[17] = AUC (0 to last) in healthy human at 50 mg, po administered as single dose coadministered with 100 mg of ritonavir; format: ADME, organism-based; set-up: dose 50 mg, time 0 - last, route oral; conditions: plasma; in short: as §2
[18] = Apparent oral clearance in healthy human at 25 mg, po administered as single dose coadministered with 100 mg of ritonavir; format: ADME, organism-based; conditions: in vivo; in short: as §2
Homo sapiens [19] = assay: Toxicity in healthy human assessed as occurrence of palpitations at 5 mg, po administered as single dose relative to control; format: organism-based; conditions: in vivo
Homo sapiens [20] = assay: Toxicity in healthy human assessed as occurrence of diarrhea at 87.5 mg, po administered as single dose coadministered with 100 mg of ritonavir; format: organism-based; conditions: in vivo
[21] = AUC (0 to infinity) in healthy human at 5 mg, po administered as single dose; format: ADME, organism-based; set-up: dose 5 mg, route oral, time infinity; conditions: plasma; in short: as §4
Homo sapiens [22] = assay: Toxicity in healthy human assessed as occurrence of abdominal pain at 12.5 mg, po administered as single dose relative to control; format: organism-based, Abdomen; conditions: in vivo
[23] = Apparent volume of distribution in terminal phase in healthy human at 50 mg, po administered as single dose; format: ADME, organism-based; conditions: in vivo, read-out: Vz/F; in short: as §1
[24] = Renal clearance in healthy human at 5 mg, po administered as single dose by high-pressure liquid chromatography-tandem mass spectrometry/mass spectrometry method; format: ADME, organism-based, Kidney; conditions: in vivo, read-out: CL_renal (converted)
Homo sapiens [25] = assay: Toxicity in healthy human assessed as occurrence of neurological eyelid disorder at 100 mg, po administered as single dose relative to control; format: organism-based; conditions: in vivo
Homo sapiens [26] = assay: Toxicity in healthy human assessed as occurrence of fatigue at 12.5 mg, po administered as single dose coadministered with 100 mg of ritonavir; format: organism-based; conditions: in vivo
[27] = Cmax in healthy human at 12.5 mg, po administered as single dose coadministered with 100 mg of ritonavir by high-pressure liquid chromatography-tandem mass spectrometry/mass spectrometry method; format: ADME, organism-based; set-up: dose 12.5 mg, route oral; conditions: in vivo; in short: as §3
Homo sapiens [28] = assay: Toxicity in healthy human assessed as occurrence of palpitations at 100 mg, po administered as single dose relative to control; format: organism-based; conditions: in vivo
[29] = Apparent volume of distribution in terminal phase in healthy human at 50 mg, po administered as single dose coadministered with 100 mg of ritonavir; format: ADME, organism-based; conditions: in vivo, read-out: Vz/F; in short: as §3
[30] = Tmax in high fat fed healthy human at 50 mg, po administered as single dose coadministered with 100 mg of ritonavir; format: ADME, organism-based; conditions: in vivo
[31] = Apparent oral clearance in healthy human at 12.5 mg, po administered as single dose; format: ADME, organism-based; conditions: in vivo; in short: as §4
[32] = Mean residence time in healthy human at 100 mg, po administered as single dose; format: ADME, organism-based; conditions: in vivo
[33] = Apparent volume of distribution in terminal phase in healthy human at 87.5 mg, po administered as single dose coadministered with 100 mg of ritonavir; format: ADME, organism-based; conditions: in vivo, read-out: Vz/F; in short: as §3

Compound: CCN1c2ncc(CCOc3cc[n+]([O-])c4ccccc34)cc2C(=O)N(C)c2cccnc21 [BILR 355]
- Vd/F [1]: 956 L
- Activity (Homo sapiens [2]): 0%
- Ratio (Homo sapiens [3]): 5.4
- dose excreted [4]: 0.212%
- CL/F [5]: 131 mL/min
- Activity (Homo sapiens [6]): 0%
- Activity (Homo sapiens [7]): 0%
- MRT [8]: 17.4 h
- half-life [9]: 11.5 h
- Vd/F [10]: 153 L
- Ratio (Homo sapiens [11]): 5
- Vd/F [12]: 112 L
- AUC(0-t) [13]: 128 ng·h/mL
- Vd/F [14]: 153 L
- Ratio (Homo sapiens [15]): 15.5
- Vd/F [16]: 390 L
- AUC(0-t) [17]: 6540 ng·h/mL
- CL/F [18]: 98 mL/min
- Activity (Homo sapiens [19]): 0%
- Activity (Homo sapiens [20]): 16.7%
- AUC(0-inf) [21]: 36.3 ng·h/mL
- Activity (Homo sapiens [22]): 0%
- Vd/F [23]: 460 L
- CL renal [24]: 4.52 mL/min
- Activity (Homo sapiens [25]): 0%
- Activity (Homo sapiens [26]): 0%
- Cmax [27]: 74.1 ng/mL
- Activity (Homo sapiens [28]): 0%
- Vd/F [29]: 129 L
- Tmax [30]: 6 h
- CL/F [31]: 4100 mL/min
- MRT [32]: 2.23 h
- Vd/F [33]: 114 L
